Test results taken from ChEMBL document CHEMBL1154414, “In vitro and in vivo activities of T-705 against arenavirus and bunyavirus infections” (Antimicrob Agents Chemother, 2007).
Activity calls are given as the source filed them. The rule behind the calls is not given here.

Experiments:
[1] = tested on: Punta Toro virus; test: Antiviral activity against Punta Toro virus Adames infected Syrian golden hamster assessed as mean viral titer per 0.1 g of liver at 30 mg/kg, […] measured on day 4 of viral infection; assay type: functional; settings: route oral
[2] = tested on: Punta Toro virus; test: Antiviral activity against 5000 PFU Punta Toro virus Adames infected C57BL/6 mouse assessed as mean day of death at 30 mg/kg, po twice daily for 5 days administered 24 hrs post viral challenge; assay type: functional
Procedure, shortened: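 PTV was inoculated subcutaneously into mice in groups of 15 (25–30 placebo). Dosing was by oral gavage twice daily for 5–7 days, with T-705 suspended in 0.4% CMC and ribavirin in saline. Remaining animals were observed 21–28 days for survival and day of death. Test doses had first been checked for tolerance in uninfected animals.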

[3] = tested on: Punta Toro virus; test: Antiviral activity against 5000 PFU Punta Toro virus Adames infected C57BL/6 mouse assessed as mean viral titer per 0.1 mL of serum at 30 mg/kg, po twice daily administered 24 hrs post viral challenge measured on day 3 of viral infection; assay type: functional
Procedure, shortened: (§1)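 Mice were infected subcutaneously with PTV and dosed by oral gavage twice daily; 5 per group (10 placebo) were killed on day 3 or 4. Liver homogenate or serum was serially diluted onto triplicate LLC-MK2 monolayers, and CPE was read 6–8 days later. 50% endpoints gave log10 CCID50 per 0.1 g liver or 0.1 ml serum. Detection range was 2.8–9.5; undetectable samples were assigned <2.8.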

[4] = tested on: Punta Toro virus; test: Antiviral activity against 50 PFU Punta Toro virus Adames infected C57BL/6 mouse assessed as mean day of death at 10 mg/kg, po twice daily for 5 days administered 24 hrs post viral challenge; assay type: functional
Procedure, shortened: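 Groups of 15 mice (25–30 placebo) were inoculated subcutaneously with PTV. Drug in 0.4% carboxymethylcellulose was given by oral gavage twice daily.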

[5] = tested on: Punta Toro virus; test: Antiviral activity against 50 PFU Punta Toro virus Adames infected C57BL/6 mouse assessed as mean viral titer per 0.1 g of liver at 10 mg/kg, po twice daily administered 24 hrs post viral challenge measured on day 3 of viral infection; assay type: functional
Procedure, shortened: (§2)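 Mice were infected subcutaneously with PTV and dosed by oral gavage twice daily with drug in 0.4% CMC. Five per group (10 placebo) were sacrificed on day 3 or 4. Serially diluted liver homogenate or serum went into triplicate LLC-MK2 wells, and CPE 50% endpoints were read at 6–8 days. The range was 2.8–9.5 log10 CCID50/0.1 g or 0.1 ml, with undetectable samples set to 2.8 and saturated samples to 9.5.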

[6] = tested on: Punta Toro virus; test: Antiviral activity against 50 PFU Punta Toro virus Adames infected C57BL/6 mouse assessed as mean viral titer per 0.1 mL of serum at 10 mg/kg, po twice daily administered 24 hrs post viral challenge measured on day 3 of viral infection; assay type: functional; procedure, shortened: as §2
[7] = tested on: Punta Toro virus; test: Antiviral activity against 50 PFU Punta Toro virus Adames infected C57BL/6 mouse assessed as animals with detectable virus level in serum at 30 mg/kg, po twice daily administered 24 hrs post viral challenge measured on day 3 of viral infection; assay type: functional
Procedure, shortened: (§3)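 T-705 was suspended in 0.4% carboxymethylcellulose and given by oral gavage twice daily. Mice were infected subcutaneously with PTV. Five mice per group (10 placebo) were sacrificed on day 3 or 4. Liver homogenate or serum was serially diluted onto triplicate LLC-MK2 monolayers, and CPE was read at 6–8 days. The detection limit was 2.8 log10 CCID50 per 0.1 g liver or 0.1 ml serum.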

[8] = tested on: Pichinde virus; test: Antiviral activity against Pichinde virus An 4763 infected Syrian golden hamster assessed as survival at 50 mg/kg, po twice daily for 7 days administered 72 hrs post viral-challenge; assay type: functional
Procedure, shortened: (§4)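 Groups of 15 hamsters (placebo 25-30) were challenged intraperitoneally (bilateral, 65 PFU) and dosed twice daily by oral gavage in 0.4% CMC for 5 to 7 days.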

[9] = tested on: Pichinde virus; test: Antiviral activity against Pichinde virus An 4763 infected Syrian golden hamster assessed as mean day of death at 50 mg/kg, po twice daily for 7 days administered 72 hrs post viral-challenge measured on day 7 of viral infection; assay type: functional; procedure, shortened: as §4
[10] = tested on: Pichinde virus; test: Antiviral activity against Pichinde virus An 4763 infected Syrian golden hamster assessed as animals with detectable virus level in serum at 20 mg/kg, po twice daily for 7 days administered 72 hrs post viral-challenge measured on day 7 of viral infection; assay type: functional
Procedure, shortened: (§5)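 Hamsters (groups of 15, placebo 25-30) were dosed orally by gavage twice daily (drug suspended in 0.4% CMC) after bilateral intraperitoneal challenge with 65 PFU. Five per group were killed on day 7. Liver homogenate or serum was serially diluted onto triplicate B-SC-1 wells, CPE was read at 6-8 days, and the 50% endpoint was taken. Range was 2.8-9.5 log10 CCID50/0.1 g or 0.1 ml, with undetectable assigned <2.8.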

[11] = tested on: Punta Toro virus; test: Antiviral activity against 500 PFU Punta Toro virus Adames infected C57BL/6 mouse assessed as mean viral titer per 0.1 g of liver at 30 mg/kg, po twice daily administered 24 hrs post viral challenge measured on day 3 of viral infection; assay type: functional; procedure, shortened: as §1
[12] = tested on: Punta Toro virus; test: Antiviral activity against 500 PFU Punta Toro virus Adames infected C57BL/6 mouse assessed as mean viral titer per 0.1 g of liver at 10 mg/kg, po twice daily administered 24 hrs post viral challenge measured on day 3 of viral infection; assay type: functional; procedure, shortened: as §1
[13] = tested on: Punta Toro virus; test: Antiviral activity against 500 PFU Punta Toro virus Adames infected C57BL/6 mouse assessed as animals with detectable virus level in liver at 10 mg/kg, po twice daily administered 24 hrs post viral challenge measured on day 3 of viral infection; assay type: functional; procedure, shortened: as §3
[14] = tested on: Punta Toro virus; test: Antiviral activity against 500 PFU Punta Toro virus Adames infected C57BL/6 mouse assessed as mean viral titer per 0.1 mL of serum at 30 mg/kg, po twice daily administered 24 hrs post viral challenge measured on day 3 of viral infection; assay type: functional; procedure, shortened: as §1
[15] = tested on: Punta Toro virus; test: Antiviral activity against 500 PFU Punta Toro virus Adames infected C57BL/6 mouse assessed as mean viral titer per 0.1 mL of serum at 10 mg/kg, po twice daily administered 24 hrs post viral challenge measured on day 3 of viral infection; assay type: functional; procedure, shortened: as §1
[16] = tested on: Punta Toro virus; test: Antiviral activity against 500 PFU Punta Toro virus Adames infected C57BL/6 mouse assessed as mean serum ALT levels at 30 mg/kg, po twice daily administered 24 hrs post viral challenge measured on day 3 of viral infection; assay type: functional
Procedure, shortened: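 C57BL/6 mice received subcutaneous PTV, then oral gavage twice daily for 5–7 days. T-705 was given in 0.4% CMC and ribavirin in saline. Five mice per group (10 placebo) were killed on day 3 or 4, and serum was collected. ALT activity was measured by kinetic assay. Three sham-infected mice set baselines.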

[17] = tested on: Pichinde virus; test: Antiviral activity against Pichinde virus An 4763 infected Syrian golden hamster assessed as animals with detectable virus level in liver at 40 mg/kg, po twice daily for 7 days administered 4 hrs before viral-challenge measured on day 7 of viral infection; assay type: functional
[18] = tested on: Pichinde virus; test: Antiviral activity against Pichinde virus An 4763 infected Syrian golden hamster assessed as inhibition of liver damage at 40 mg/kg, po twice daily for 7 days administered 4 hrs before viral-challenge measured on day 7 of viral infection; assay type: functional, organism-based; set-up: dose 40 mg/kg
Procedure, shortened: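 Hamsters were challenged intraperitoneally (bilateral, 65 PFU) and dosed twice daily by oral gavage in 0.4% CMC. On day 7, five animals per group were sacrificed. Livers were scored 0-4 for hepatic icterus (0 normal, 4 maximal yellow coloration), and serum ALT was measured by kinetic assay.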

[19] = tested on: Pichinde virus; test: Antiviral activity against Pichinde virus An 4763 infected Syrian golden hamster assessed as animals with detectable virus level in liver at 20 mg/kg, po twice daily for 7 days administered 24 hrs post viral-challenge measured on day 7 of viral infection; assay type: functional; procedure, shortened: as §5

SMILES	log10CCID50 [1]	Activity [2] [days]	log10CCID50 [3]	Activity [4] [days]	log10CCID50 [5]	log10CCID50 [6]	Activity [7] [%]	Efficacy [8] [%]	Activity [9] [days]	Activity [10] [%]	log10CCID50 [11]	log10CCID50 [12]	Activity [13] [%]	log10CCID50 [14]	log10CCID50 [15]	Activity [16] [IU/L]	Activity [17] [%]	Activity [18]	Activity [19] [%]
NC(=O)c1nc(F)cnc1O [FAVIPIRAVIR]	<3.5	5	<3.3	5.8	<2.8	6.9	80	60	14.8	100	<3.2	<2.8	0	<5.1	7.1	900	20	Active	100
NC(=O)c1ncn([C@@H]2O[C@H](CO)[C@@H](O)[C@H]2O)n1 [RIBAVIRIN]	<2.8	5	<4.2	5.3	<3.3	<4.9	100	60	18.5	100	<3.1	<2.9	20	<5	6.7	450	20	Active	100
